Laboratory results taken from ChEMBL document CHEMBL1649441, “Potency and bactericidal activity of iclaprim against recent clinical gram-positive isolates” (2009).

Experiments:
[1] = test system: Staphylococcus aureus; experiment: Antibacterial activity against Methicillin-resistant Staphylococcus aureus assessed as inhibition of bacterial growth at 0.03 ug/ml by CLSI broth microdilution method; assay type: functional
Procedure, shortened: (§1)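 Recent clinical isolates from skin/soft tissue, bloodstream and respiratory specimens. Tested by broth microdilution per CLSI M7-A7 and M100-S18, with the appropriate quality controls. The thymidine content of the test medium was assessed to rule out artifactual inhibition.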

[2] = test system: Enterococcus faecalis; experiment: Antibacterial activity against Enterococcus faecalis assessed as inhibition of bacterial growth at 0.015 ug/ml by CLSI broth microdilution method; assay type: functional
Procedure, shortened: (§2)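 Clinical isolates from skin/soft tissue, bloodstream and respiratory specimens were tested by broth microdilution per CLSI M7-A7 and M100-S18, with quality controls. Values are the number of isolates inhibited at each concentration, or MIC / percent susceptible. Highest concentration tested was 8 µg/ml for iclaprim and trimethoprim-sulfamethoxazole, and 64 µg/ml for trimethoprim.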

[3] = test system: Staphylococcus aureus; experiment: Antibacterial activity against Methicillin-sensitive Staphylococcus aureus assessed as inhibition of bacterial growth at <= 0.008 ug/ml by CLSI broth microdilution method; assay type: functional; procedure, shortened: as §1
[4] = test system: Enterococcus faecalis; experiment: Antibacterial activity against Enterococcus faecalis assessed as inhibition of bacterial growth at <= 0.008 ug/ml by CLSI broth microdilution method; assay type: functional; procedure, shortened: as §2
[5] = test system: Staphylococcus aureus; experiment: microbe, parasite or virus in culture; conditions: read-out: INH
[6] = test system: Staphylococcus aureus; experiment: Antibacterial activity against Methicillin-resistant Staphylococcus aureus assessed as susceptible isolates by CLSI broth microdilution method; assay type: functional
[7] = test system: Streptococcus sp. 'group B'; experiment: microbe, parasite or virus in culture; conditions: read-out: INH
[8] = test system: Streptococcus sp. 'group B'; experiment: microbe, parasite or virus in culture; conditions: read-out: INH; remark: listed apart in the source

COc1cc(Cc2cnc(N)nc2N)c2c(c1OC)OC(C1CC1)C=C2 (stereo not drawn)
inhibition at 0.03 µg/mL [1]: 12.8% | inhibition at 0.015 µg/mL [2]: 57.7% | inhibition (INH) [3]: 0.1% | inhibition (INH) [4]: 25.5%

COc1cc(Cc2cnc(N)nc2N)cc(OC)c1OC [TRIMETHOPRIM]
inhibition at 16 µg/mL [5]: 93.6% | Activity [6]: 92.9% | inhibition at 32 µg/mL [7]: 100% | inhibition at 16 µg/mL [8]: 100%
